Entries after “also recorded” stand apart in the source; their conditions may differ. Blank lines part the entries; values can stand above or below the compound they belong to.
Assays:
[1] = biological target: T1, endogenous mGlu5 in striatal neurons (Rattus norvegicus, UniProt P31424); assay: Single cell Ca2+ imaging; format: cell-based; conditions: for effect on Quis-mediated Ca2+ responses (intracellular mGlu5): compound at 1, 5, 10 μM; for effect on single cell intracellular responses at 10-fold IC50: at 10-fold their IC50 values (refs 20, 25)
Outline: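 Primary striatal cultures from 1-day-old neonatal rat pups, on gridded glass dishes, loaded with 5 μM Oregon Green 488 BAPTA-AM. Cultures were preincubated with 20 μM CPCCOEt (mGlu1 antagonist) plus 25 μM AMPA receptor antagonist, then imaged by confocal microscopy during agonist (Quis 10 μM) and NAM (1, 5, 10 μM) exposure. Signals were taken as fractional fluorescence change over basal and normalized to Quis response (% Quis).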

[2] = biological target: mGlu5 (mGlu5/HEK stable cell line) (Rattus norvegicus, UniProt P31424); assay: Fluorescence-based Ca2+ flux assay with a microplate reader; format: cell-based; conditions: for LLE: LLE = pIC50 − log P (consensus log Po/w Table 1, IC50 Table 3)
[3] = biological target: T1, endogenous mGlu5 in striatal neurons; assay: as above; format: cell-based
[4] = biological target: T2, endogenous mGlu5 in hippocampal neurons (Rattus norvegicus, UniProt P31424); assay: as above; format: cell-based
[5] = biological target: endogenous mGlu5 in cortical neurons (Rattus norvegicus, UniProt P31424); assay: as above; format: cell-based
mGlu5 (mGlu5/HEK cells) = assay: Single cell Ca2+ imaging; format: cell-based; conditions: for effect on DHPG-induced oscillatory Ca2+ response: DHPG 100 μM, NAM applied after agonist at 1, 5, 10 μM; for effect of NAM pretreatment on DHPG or Quis-mediated Ca2+ responses: DHPG 100 μM or Quis 10 μM
mGlu5 = conditions: read-out: published IC50; cited from earlier work
[6] = system: mGlu5 (mGlu5/HEK stable cell line); assay: Fluorescence-based Ca2+ flux assay with a microplate reader; format: cell-based; conditions: LLE = pIC50 − log P (consensus log Po/w Table 1, IC50 Table 3)
[7] = biological target: T2, endogenous mGlu5 in hippocampal neurons; assay: Single cell Ca2+ imaging; format: cell-based; conditions: pretreatment 1 μM, Quis 10 μM

T2 sequence (P31424 21-1203): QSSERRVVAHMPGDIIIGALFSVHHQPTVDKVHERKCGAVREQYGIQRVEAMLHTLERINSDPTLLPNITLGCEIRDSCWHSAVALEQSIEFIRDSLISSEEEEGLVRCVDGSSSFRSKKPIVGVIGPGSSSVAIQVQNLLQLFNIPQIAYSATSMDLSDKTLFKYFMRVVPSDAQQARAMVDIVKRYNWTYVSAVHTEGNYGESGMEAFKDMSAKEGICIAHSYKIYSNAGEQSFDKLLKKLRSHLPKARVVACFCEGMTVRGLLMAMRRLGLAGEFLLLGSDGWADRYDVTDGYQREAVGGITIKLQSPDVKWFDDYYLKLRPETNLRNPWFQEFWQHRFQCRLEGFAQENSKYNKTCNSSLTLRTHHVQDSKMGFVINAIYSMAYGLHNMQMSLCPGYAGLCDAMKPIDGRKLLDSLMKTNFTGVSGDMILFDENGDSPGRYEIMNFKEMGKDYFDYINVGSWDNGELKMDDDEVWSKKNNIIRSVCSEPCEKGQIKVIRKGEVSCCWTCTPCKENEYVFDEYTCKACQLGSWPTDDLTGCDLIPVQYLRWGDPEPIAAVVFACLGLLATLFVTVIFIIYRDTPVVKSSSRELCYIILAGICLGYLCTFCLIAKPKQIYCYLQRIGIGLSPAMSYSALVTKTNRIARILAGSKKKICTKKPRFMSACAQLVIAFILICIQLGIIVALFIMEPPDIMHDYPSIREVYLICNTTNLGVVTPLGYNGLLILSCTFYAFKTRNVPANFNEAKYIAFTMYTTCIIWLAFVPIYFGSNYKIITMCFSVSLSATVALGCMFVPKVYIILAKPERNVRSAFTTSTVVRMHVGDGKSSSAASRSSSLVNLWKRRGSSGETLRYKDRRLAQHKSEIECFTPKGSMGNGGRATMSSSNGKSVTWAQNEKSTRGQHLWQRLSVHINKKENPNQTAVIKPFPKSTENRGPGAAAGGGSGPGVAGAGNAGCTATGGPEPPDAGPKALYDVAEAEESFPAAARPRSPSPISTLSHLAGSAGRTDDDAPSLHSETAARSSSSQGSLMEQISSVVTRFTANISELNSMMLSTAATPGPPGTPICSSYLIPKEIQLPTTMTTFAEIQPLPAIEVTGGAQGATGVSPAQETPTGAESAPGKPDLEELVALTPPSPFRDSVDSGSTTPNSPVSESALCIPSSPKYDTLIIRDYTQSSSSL
T1 sequence (P31424 21-1203): as above
endogenous mGlu5 in cortical neurons, sequence (P31424 21-1203): as above
mGlu5 (mGlu5/HEK stable cell line) (Rattus norvegicus, UniProt P31424), sequence (P31424 21-1203): as above
mGlu5 (mGlu5/HEK stable cell line), sequence (P31424 21-1203): as above

SMILES: NC(CC1c2ccccc2Sc2ccccc21)(C(=O)O)C1CC(C(=O)O)C1 (mixture of isomers) [LY393053, 2-Amino-2-(3-cis/trans-carboxycyclobutyl)-3-(9H-thioxanthen-9-yl) propionic acid]
- effect on Quis-mediated Ca2+ responses (intracellular mGlu5) ([1]; striatal neurons, Quis 10 μM): neither 5MPEP,[34] a neutral allosteric modulator, nor LY393053 affected Quis-induced Ca^2+ rises

SMILES: Cc1cccnc1C#Cc1ccccc1 [5MPEP, 5-methyl-6-(phenylethynyl)-pyridine]
- effect on Quis-mediated Ca2+ responses (intracellular mGlu5) ([1]; striatal neurons, Quis 10 μM): neither 5MPEP,[34] a neutral allosteric modulator, nor LY393053 affected Quis-induced Ca^2+ rises

SMILES: N[C@H](C(=O)O)c1cc(O)cc(O)c1 [DHPG, (S)-3,5-dihydroxyphenylglycine]
- maximum DHPG-induced Ca2+ increase, % of the Quis-induced response ([3]; plate reader, cell type not given): 15–20%

SMILES: Cc1cccc(C#Cc2ccccc2)n1 [MPEP, 2-methyl-6-(phenylethynyl)pyridine]
- effect on DHPG-induced oscillatory Ca2+ response (mGlu5 (mGlu5/HEK cells)): blocked
- effect of NAM pretreatment on DHPG or Quis-mediated Ca2+ responses (mGlu5 (mGlu5/HEK cells)): completely blocked

SMILES: N[C@@H](Cn1oc(=O)[nH]c1=O)C(=O)O [Quis, Quisqualate]
- Quis EC80 [2]: 125 ± 32.3 nM
- EC50 [3]: 1310 ± 360 nM
- fold difference in EC50 between the cortical and hippocampal neurons and the striatum, respectively ([3]; Quis): 8–10 fold
- fold difference in the EC50 for Quis in HEK cells versus striatal neurons ([3]; mGlu5/HEK versus endogenous mGlu5-expressing striatal neurons): 42 fold
- Quis EC80 ([3]; striatal): 5250 ± 1430 nM
- difference in EC50 between cell surface and intracellular mGlu5 ([3]; striatum, Quis with versus without LY393053 20 μM): no difference in EC50
- EC50 [4]: 122 ± 12.1 nM
- Quis EC80 ([4]; hippocampal): 515 ± 51.4 nM
- fold difference in potency, Quis with versus without LY393053 ([4]; hippocampus, LY393053 20 μM): ~1.8 fold
- EC50 [5]: 168 ± 55.8 nM
- fold difference in potency, Quis with versus without LY393053 ([5]; cortex, LY393053 20 μM): ~1.8 fold
- Quis EC80 ([5]; cortical): 670 ± 223 nM

SMILES: Cc1nc(C#Cc2ccnc(Cl)c2)c(C)n1-c1ccc(F)cc1 [RG7090, 2-chloro-4-((1-(4-fluorophenyl)-2,5-dimethyl-1H-imidazol-4-yl)ethynyl)pyridine]
- LLE [6]: 4.59
- IC50 [3]: 62 ± 17.5 nM
- IC50 [4]: 8.97 ± 3.4 nM
- IC50 [5]: 80.2 ± 16.8 nM
- fold difference of potency in cortical neurons versus HEK cells [5]: 45 fold
- effect on DHPG-induced oscillatory Ca2+ response (mGlu5 (mGlu5/HEK cells)): blocked
- effect of NAM pretreatment on DHPG or Quis-mediated Ca2+ responses (mGlu5 (mGlu5/HEK cells)): completely blocked
- effect on Quis-mediated Ca2+ responses (intracellular mGlu5) ([1]; striatal neurons, Quis 10 μM): most effective; also recorded: very effective

Now from value to compound, other results behind:

- LLE [2]: 4.57
- IC50 [3]: 9440 ± 3780 nM
- fold shift of IC50 between mGlu5/HEK cells and striatal cultures [3]: 250 fold
- IC50 [4]: 257 ± 27.4 nM
- IC50 [5]: 270 ± 73 nM
- effect on DHPG-induced Ca2+ response ([1]; striatal neurons, pre- or post-treatment, cell-surface only agonist DHPG): blocked
SMILES: COC(=O)N1CC[C@@H]2[C@H]1CCC[C@@]2(O)C#Cc1cccc(C)c1 [AFQ056, methyl (3aR,4S,7aR)-4-hydroxy-4-[(3-methylphenyl)ethynyl]octahydro-1H-indole-1-carboxylate]
- effect on DHPG-induced oscillatory Ca2+ response (mGlu5 (mGlu5/HEK cells)): inhibited; also recorded: blocked
- effect on Quis-induced Ca2+ response (mGlu5 (mGlu5/HEK cells); Quis 10 μM, NAM at 1, 5, 10 μM): inhibited; also recorded: blocked
- effect of NAM pretreatment on DHPG or Quis-mediated Ca2+ responses (mGlu5 (mGlu5/HEK cells)): completely blocked
- effect on Quis-mediated Ca2+ responses (intracellular mGlu5) ([1]; striatal neurons, Quis 10 μM): neither 1, 5, nor 10 μM AFQ056 blocked Quis-mediated Ca^2+ responses; also recorded: did not completely block; also recorded: fails to block
- IC50 (mGlu5): 30 nM

- LLE [6]: 4.29
- IC50 [3]: 3560 ± 520 nM
- IC50 [4]: 96.2 ± 17.8 nM
- IC50 [5]: 380 ± 78 nM
- effect on single cell intracellular responses at 10-fold IC50 [1]: did not block
- effect on Quis-mediated Ca2+ responses (intracellular mGlu5) ([1]; striatal neurons, Quis 10 μM): less effective
SMILES: C[C@@H](Oc1nnc(-c2ccncc2)n1C)c1cc(-c2cccc(Cl)c2)on1 [AZD2066, 4-[5-[(1R)-1-[5-(3-chlorophenyl)-3-isoxazolyl]ethoxy]-4-methyl-4H-1,2,4-triazol-3-yl]pyridine]
- effect on DHPG-induced oscillatory Ca2+ response (mGlu5 (mGlu5/HEK cells)): blocked
- effect of NAM pretreatment on DHPG or Quis-mediated Ca2+ responses (mGlu5 (mGlu5/HEK cells)): completely blocked

- LLE [2]: 5.50
- IC50 [3]: 2930 ± 480 nM
- fold shift of IC50 between mGlu5/HEK cells and striatal cultures [3]: 16 fold
- IC50 [4]: 442 ± 150 nM
- IC50 [5]: 807 ± 53.5 nM
- LLE ([5]; cortical, LLE = pIC50 − log P (consensus log Po/w Table 1, IC50 Table 3)): 2.94
- effect on Quis-induced Ca2+ response at 1 μM NAM [7]: less effective
- effect on single cell intracellular responses at 10-fold IC50 [1]: did not block
- effect on Quis-mediated Ca2+ responses (intracellular mGlu5) ([1]; striatal neurons, Quis 10 μM): less effective
- effect on Quis-induced Ca2+ response at 1 μM NAM ([1]; striatal, pretreatment 1 μM, Quis 10 μM): less effective
SMILES: CN1CC(=O)N=C1NC(=O)Nc1cccc(Cl)c1 [Fenobam, N-(3-chlorophenyl)-N′-(4,5-dihydro-1-methyl-4-oxo-1H-imidazol-2-yl)urea]
- effect on DHPG-induced oscillatory Ca2+ response (mGlu5 (mGlu5/HEK cells)): blocked
- effect on Quis-induced Ca2+ response at 1 μM NAM (mGlu5 (mGlu5/HEK cells); pretreatment 1 μM, Quis 10 μM): less effective
- effect of NAM pretreatment on DHPG or Quis-mediated Ca2+ responses (mGlu5 (mGlu5/HEK cells)): completely blocked

Reference: publication PMC8753982 (ACS chemical neuroscience, 2019)
